In ChEMBL document CHEMBL1136850, “Neuroprotective activity and evaluation of Hsp90 inhibitors in an immortalized neuronal cell line” (Bioorg Med Chem, 2009):
Activity calls are given as the source filed them. The calls are words filed in the database; no cut-off is given here.

Key:
SH-SY5Y [1] = assay: Toxicity in retinoic acid-differentiated human SH-SY5Y cells assessed as effect on cell morphology at 10 uM after 24 hrs by trypan blue exclusion method; assay type: cell-based
Procedure, shortened: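 Retinoic acid-differentiated SH-SY5Y cells (10 μM RA, 7 days) were exposed to 10 μM drug or DMSO without Aβ for 24 h. Neurite morphology was examined by phase-contrast microscopy. Viability was counted by 0.04% trypan blue exclusion.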

SH-SY5Y [2] = assay: Neuroprotection against beta-amyloid peptide 1-42-induced toxicity in human SH-SY5Y cells assessed as lactate dehydrogenase release; assay type: functional, cell-based
Procedure, shortened: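 Proliferating SH-SY5Y cells were grown in DMEM with 10% FBS at 37°C in 5% CO2, then seeded into 96-well plates. Drug or DMSO was given 2 h before 10 μM Aβ in serum-free DMEM for 48 h. LDH released into the cleared medium was read kinetically as NADH oxidation (50 mM phosphate pH 7.4, 1 mM pyruvate, 0.2 mM NADH; […], 5 min, 25°C). Aβ alone was set as 100% cell death. Mean ± S.E.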

SH-SY5Y [3] = assay: Toxicity in human SH-SY5Y cells at 10 uM by trypan blue exclusion method; assay type: cell-based
SH-SY5Y [4] = assay: Neuroprotection against beta-amyloid peptide 1-42-induced toxicity in retinoic acid-differentiated human SH-SY5Y cells assessed as lactate dehydrogenase release at 1 uM; assay type: functional
Procedure, shortened: (§1)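 SH-SY5Y cells were differentiated for 7 days with 10 μM retinoic acid until they stopped proliferating and grew neurites. Drug was added 2 h before 10 μM Aβ in serum-free DMEM for 48 h. Released LDH was measured by NADH oxidation (pyruvate 1 mM, NADH 0.2 mM, pH 7.4; […] over 5 min at 25°C). Protection is expressed against Aβ alone, taken as 100% death.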

SH-SY5Y [5] = assay: Neuroprotection against beta-amyloid peptide 1-42-induced toxicity in retinoic acid-differentiated human SH-SY5Y cells assessed as lactate dehydrogenase release at 10 nM; assay type: functional, cell-based; procedure, shortened: as §1
SH-SY5Y [6] = assay: Neuroprotection against beta-amyloid peptide 1-42-induced toxicity in retinoic acid-differentiated human SH-SY5Y cells assessed as lactate dehydrogenase release; assay type: functional, cell-based; procedure, shortened: as §1

Compound	Activity (SH-SY5Y [1])	EC50 (SH-SY5Y [2]) [nM]	AC50 (SH-SY5Y [3])	Activity (SH-SY5Y [4]) [%]	Activity (SH-SY5Y [5])	Activity (SH-SY5Y [6])
CO[C@@H]1[C@@H](O)[C@@H](O)[C@H](Oc2ccc3cc(NC(C)=O)c(=O)oc3c2)OC1(C)C	Non-toxic	4.85				
CO[C@@H]1[C@@H](O)[C@@H](O)[C@H](Oc2ccc3cc(NC(C)=O)c(=O)oc3c2C)OC1(C)C	Non-toxic	1.49	Non-toxic	70		
O=C(O[C@@H]1Cc2c(O)cc(O)cc2O[C@@H]1c1cc(O)c(O)c(O)c1)c1cc(O)c(O)c(O)c1 [EPIGALOCATECHIN GALLATE]		39.9				
COC1=C2C[C@@H](C)C[C@H](OC)[C@H](O)[C@@H](C)/C=C(\C)[C@H](OC(N)=O)[C@@H](OC)/C=C\C=C(/C)C(=O)NC(=CC1=O)C2=O [GELDANAMYCIN]	Toxic	42.7			Active	inactive
CC1=C(O)C(=O)C=C2C1=CC=C1[C@@]2(C)CC[C@@]2(C)[C@@H]3C[C@](C)(C(=O)O)CC[C@]3(C)CC[C@]12C [CELASTROL]		37.6				
CO[C@@H]1[C@@H](O)[C@@H](O)[C@H](Oc2ccc3cc(NC(=O)CCCCCCC(=O)Nc4cc5ccc(O[C@@H]6OC(C)(C)[C@H](OC)[C@@H](O)[C@H]6O)c(C)c5oc4=O)c(=O)oc3c2C)OC1(C)C	Non-toxic	4.48	Non-toxic			
O=C(O)/C=C/c1nn(Cc2ccc(Cl)cc2Cl)c2cc(C(F)(F)F)ccc12						inactive
CC(=O)O[C@@H]1C[C@H]2C(C)(C)C(=O)C=C[C@]2(C)[C@H]2CC[C@@]3(C)[C@H](c4ccoc4)OC(=O)[C@H]4O[C@]43[C@@]21C [GEDUNIN]		39				
CO[C@@H]1[C@@H](OC(N)=O)[C@@H](O)[C@H](Oc2ccc3c(O)c(NC(=O)c4ccc(O)c(CC=C(C)C)c4)c(=O)oc3c2C)OC1(C)C [NOVOBIOCIN]	Toxic	48.4			Active	Active
